Reference: ChEMBL document CHEMBL5380804, “Discovery of 2-(3-Benzamidopropanamido)thiazole-5-carboxylate Inhibitors of the Kinesin HSET (KIFC1) and the Development of Cellular Target Engagement Probes” (J Med Chem, 2023)
pIC50, pKd: −log10 of the molar value. One block for each compound: values may come before it.

Assays:
[1] = biological target: T1, Kinesin-like protein KIFC1 (Homo sapiens) (UniProt Q9BW19); test: Displacement of CCT369834 probe from HSET in human DLD-1 cells assessed as decrease in localization of CCT369834 probe at 0.1 to 10 uM incubated for 45 mins by Alexa-488 fluorophore staining immunofluorescence analysis; assay type: cell-based; settings: dose 0.1-10 µM
T1 sequence (whole entry): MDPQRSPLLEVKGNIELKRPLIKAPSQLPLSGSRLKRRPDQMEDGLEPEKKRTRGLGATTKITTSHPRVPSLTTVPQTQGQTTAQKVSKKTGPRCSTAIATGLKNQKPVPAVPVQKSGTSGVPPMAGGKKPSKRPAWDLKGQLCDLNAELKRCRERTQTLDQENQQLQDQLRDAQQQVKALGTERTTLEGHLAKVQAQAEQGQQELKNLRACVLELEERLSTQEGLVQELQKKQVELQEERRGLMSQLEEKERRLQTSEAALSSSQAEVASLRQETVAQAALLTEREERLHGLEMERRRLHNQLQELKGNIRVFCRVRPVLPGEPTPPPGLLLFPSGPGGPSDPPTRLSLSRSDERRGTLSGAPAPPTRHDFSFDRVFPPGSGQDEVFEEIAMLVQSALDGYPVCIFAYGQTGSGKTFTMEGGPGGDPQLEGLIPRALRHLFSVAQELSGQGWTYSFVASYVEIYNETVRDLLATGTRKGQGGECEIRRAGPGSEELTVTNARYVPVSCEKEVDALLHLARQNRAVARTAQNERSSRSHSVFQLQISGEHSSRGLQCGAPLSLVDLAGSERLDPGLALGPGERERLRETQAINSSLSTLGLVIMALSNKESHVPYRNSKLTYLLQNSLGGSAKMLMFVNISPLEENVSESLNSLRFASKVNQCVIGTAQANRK
Outline: (§1)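 Target engagement in DLD1 4N cells, with HSET-knockout DLD1 as negative control. Cells pretreated 2 h with 8 μM pro-TAME, then given 3 μM TCO probe alone or with competitor plus 8 μM MG-132 in 1% FBS medium for 45 min. Washed, PFA-fixed, then 400 nM tetrazine-Cy5 for 10 min. Stained for pericentrin, KIFC1 and DAPI, followed by confocal 3D segmentation of mitotic poles. Cy5/KIFC1 pole intensity ratio, with KO signal subtracted, normalized to probe-alone control; n > 100 cells per replicate, two replicates per concentration.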

[2] = biological target: T1, Kinesin-like protein KIFC1 (Homo sapiens); test: Displacement of CCT369834 probe from HSET in human DLD-1 cells assessed as decrease in localization of CCT369834 probe at 0.1 to 10 uM incubated for 45 mins by TZ-Cy5 staining immunofluorescence analysis; assay type: cell-based; settings: dose 0.1-10 µM; outline: as §1
[3] = biological target: T1, Kinesin-like protein KIFC1 (Homo sapiens); test: Displacement of CCT369834 probe from HSET in human DLD-1 cells assessed as decrease in localization of CCT369834 probe at 0.1 to 10 uM incubated for 45 mins by DAPI staining immunofluorescence analysis; assay type: cell-based; settings: dose 0.1-10 µM; outline: as §1
[4] = biological target: T2, Kinesin-like protein KIFC1 (Homo sapiens, UniProt Q9BW19); test: Binding affinity to N-terminal His-tagged full length recombinant human HSET assessed as dissociation constant incubated for 3 hrs in presence of 7 ug/ml of microtubules by fluorescence polarization assay
T2 sequence (Q9BW19 whole entry): T1 sequence (whole entry)
Outline: (§2)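 Full-length human N-His HSET titrated from 2000 to 0.5 nM. Preincubated 10 min with paclitaxel-stabilized preformed microtubules or reconstitution buffer, then added to 2.5 nM sulfoCy5 probe. Buffer: 20 mM HEPES pH 7.5, 200 mM NaCl, 10 mM MgCl2, 1 mM TCEP, 0.1 mM Triton X-100, 5% glycerol.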

[5] = biological target: T2, Kinesin-like protein KIFC1; test: Binding affinity to N-terminal His-tagged full length recombinant human HSET assessed as dissociation constant incubated for 3 hrs in presence of 70 ug/ml of microtubules by fluorescence polarization assay; outline: as §2
[6] = biological target: T1, Kinesin-like protein KIFC1 (Homo sapiens); test: Binding affinity to HSET in human DLD-1 assessed as fold increase in signal at 3 uM incubated for 45 mins by Alexa-488 fluorophore staining immunofluorescence analysis; assay type: cell-based
Outline: (§3)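 DLD1 4N cells and CRISPR HSET-knockout DLD1 cells pretreated 2 h with 8 μM pro-TAME, then 45 min with 3 μM TCO click probe plus 8 μM MG-132 in DMEM/1% FBS. After washes, fixed in 4% PFA and reacted with 400 nM tetrazine-Cy5 for 10 min at room temperature. Stained for pericentrin, KIFC1 (Alexa-488) and DAPI; confocal 40× imaging; signal expressed relative to tetrazine-Cy5 alone.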

[7] = biological target: T1, Kinesin-like protein KIFC1 (Homo sapiens); test: Binding affinity to HSET in human DLD-1 with HSET knockout assessed as fold increase in signal at 3 uM incubated for 45 mins by Alexa-488 fluorophore staining immunofluorescence analysis; assay type: cell-based; outline: as §3
[8] = biological target: T2, Kinesin-like protein KIFC1; test: Displacement of FP-Probe from N-terminal His-tagged full length recombinant human HSET incubated for 2 hrs by fluorescence polarization based competitive binding assay
Outline: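 Competitive FP assay with 400 nM full-length human N-His HSET and 2.5 nM sulfoCy5 probe in 20 mM HEPES pH 7.5, 200 mM NaCl, 10 mM MgCl2, 1 mM TCEP, 0.1 mM Triton X-100, 5% glycerol. 11-point compound series from 100 to 0.001 μM final.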

[9] = biological target: T1, Kinesin-like protein KIFC1 (Homo sapiens); test: Inhibition of N-terminal His-tagged full length recombinant human HSET assessed as inhibition of microtubule-stimulated ATPase activity incubated for 10 mins in presence of ultra-ATP by ADP-Glo kinase assay relative to control

SMILES: CCCOC(=O)c1sc(NC(=O)C[C@H](CCCN(C)C)NC(=O)c2cccc(-c3noc(C)n3)c2)nc1C
Activity [1]: Dose-Dependent Effect
Activity [2]: Dose-Dependent Effect
Activity [3]: Dose-Dependent Effect

SMILES: CCCOC(=O)c1sc(NC(=O)C[C@H](CCCNC(=O)CCCCC[N+]2=C(/C=C/C=C/C=C3/N(C)c4ccc(S(=O)(=O)O)cc4C3(C)C)C(C)(C)c3cc(S(=O)(=O)O)ccc32)NC(=O)c2cccc(-c3noc(C)n3)c2)nc1C
pKd [4]: 6.50
pKd [5]: 6.48

SMILES: CCCOC(=O)c1sc(NC(=O)C[C@H](CCCN(C)CC#CCNC(=O)O[C@@H]2CC/C=C/CCC2)NC(=O)c2cccc(-c3noc(C)n3)c2)nc1C
fold change (FC) [6]: 14
fold change (FC) [7]: 7

SMILES: CCOC(=O)c1sc(NC(=O)CCNC(=O)C2CCCC(C)C2)nc1C (stereo not given)
inhibition [9]: 47%

Other lines, results leading:

pIC50 [8]: 6.96
SMILES: CCOC(=O)c1sc(NC(=O)CCNC(=O)c2cccc(-c3noc(C)n3)c2)nc1C

inhibition [9]: 47%
SMILES: CCOC(=O)c1sc(NC(=O)CCNC(=O)c2ccccc2)nc1C
